How the values were obtained:
HeLa [1] = experiment: Antiviral activities in a cell culture HIV-1 infectivity inhibition assay using HeLa cells plus 50% normal human serum; assay type: functional
[2] = molecular target: C-C chemokine receptor type 5 (Homo sapiens, UniProt P51681); experiment: Inhibitory concentration for displacement of [125I]-MIP-1 alpha from recombinant human CC chemokine receptor 5 (CCR5) expressed in CHO cell; assay type: cell-based
Outline: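 Competitive binding to CCR5 on CHO cell membranes, read as displacement of [125I]-labeled MIP-1α. IC50 values are means of triplicate determinations. Standard errors were normally <15% within an assay. Assay-to-assay variation was within ±2-fold, judged from a standard compound.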

HeLa [3] = experiment: Antiviral activities in a cell culture HIV-1 infectivity inhibition assay using HeLa cells; assay type: functional; conditions: Homo sapiens

Sequence of C-C chemokine receptor type 5 (P51681 whole entry): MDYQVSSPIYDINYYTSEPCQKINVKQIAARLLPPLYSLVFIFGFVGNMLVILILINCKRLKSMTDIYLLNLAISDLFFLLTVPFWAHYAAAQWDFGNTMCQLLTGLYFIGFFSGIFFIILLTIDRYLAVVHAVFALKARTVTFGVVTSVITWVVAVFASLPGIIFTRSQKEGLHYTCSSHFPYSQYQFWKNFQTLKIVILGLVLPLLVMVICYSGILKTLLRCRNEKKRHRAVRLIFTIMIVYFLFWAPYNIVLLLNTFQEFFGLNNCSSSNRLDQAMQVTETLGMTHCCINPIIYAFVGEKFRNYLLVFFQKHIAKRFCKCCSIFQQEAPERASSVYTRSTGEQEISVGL

Row | Compound | IC90 (HeLa [1]) [nM] | IC50 [2] [nM] | IC90 (HeLa [3]) [nM]
1 | CCn1nc(Cc2ccccc2)cc1C1CCN(C[C@H]2CN([C@@H](C(=O)O)C3CCCCC3)C[C@@H]2c2cccc(F)c2)CC1 | 100 | – | –
2 | CCCCOc1ccc(Cc2cc(C3CCN(C[C@H]4CN([C@@H](C(=O)O)[C@H](C)CC)C[C@@H]4c4cccc(F)c4)CC3)n(CC)n2)cc1 | 100 | 0.8 | 3.7
3 | CCOc1ccc(Cc2cc(C3CCN(C[C@H]4CN([C@@H](C(=O)O)[C@H](C)CC)C[C@@H]4c4cccc(F)c4)CC3)n(CC)n2)cc1F | 33 | 0.4 | < 0.14
4 | CC[C@@H](C)[C@H](C(=O)O)N1C[C@H](CN2CCC(c3cc(Cc4cccc5ccccc45)nn3CC)CC2)[C@@H](c2cccc(F)c2)C1 | 33 | 0.2 | < 0.14
5 | CCn1nc(Cc2ccc(OC)cc2)cc1C1CCN(C[C@H]2CN([C@@H](C(=O)O)C(C)C)C[C@@H]2c2cccc(F)c2)CC1 | 100 | 1.3 | 0.4
6 | CCn1nc(Cc2cccc(C#N)c2)cc1C1CCN(C[C@H]2CN([C@@H](C(=O)O)C(C)C)C[C@@H]2c2cccc(F)c2)CC1 | 100 | 1.7 | 3.7
7 | CCn1nc(Cc2ccc(S(=O)(=O)c3ccccc3)cc2)cc1C1CCN(C[C@H]2CN([C@@H](C(=O)O)C3CCCCC3)C[C@@H]2c2cccc(F)c2)CC1 | 33 | 0.8 | 0.4
8 | CCOc1ccc(Cc2cc(C3CCN(C[C@H]4CN([C@@H](C(=O)O)C(C)C)C[C@@H]4c4cccc(F)c4)CC3)n(CC)n2)cc1F | 100 | 0.4 | < 0.14
9 | CC[C@@H](C)[C@H](C(=O)O)N1C[C@H](CN2CCC(c3cc(Cc4ccc(OC)c(OC)c4)nn3CC)CC2)[C@@H](c2cccc(F)c2)C1 | 33 | 2.6 | 0.4
10 | CCCOc1ccc(Cc2cc(C3CCN(C[C@H]4CN([C@@H](C(=O)O)[C@H](C)CC)C[C@@H]4c4cccc(F)c4)CC3)n(CC)n2)cc1 | 300 | 1.2 | 1.2
11 | CCn1nc(Cc2ccc(OC)c(C#N)c2)cc1C1CCN(C[C@H]2CN([C@@H](C(=O)O)C(C)(C)C)C[C@@H]2c2cccc(F)c2)CC1 | 33 | 0.9 | < 0.14
12 | CCn1nc(Cc2ccc(F)c(F)c2)cc1C1CCN(C[C@H]2CN([C@@H](C(=O)O)C(C)C)C[C@@H]2c2cccc(F)c2)CC1 | 300 | 1.1 | 3.7
13 | CCn1nc(Cc2cccnc2)cc1C1CCN(C[C@H]2CN([C@@H](C(=O)O)C(C)C)C[C@@H]2c2cccc(F)c2)CC1 | 300 | 13.1 | 11
14 | CCn1nc(Cc2ccc(OC3CCC3)cc2)cc1C1CCN(C[C@H]2CN([C@@H](C(=O)O)C(C)C)C[C@@H]2c2cccc(F)c2)CC1 | 100 | 0.6 | 1.2
15 | CC[C@H](C)[C@H](C(=O)O)N1C[C@H](CN2CCC(c3cc(Cc4ccc5c(c4)OCO5)nn3CC)CC2)[C@@H](c2cccc(F)c2)C1 | 100 | 0.5 | < 0.14
16 | CC[C@H](C)[C@H](C(=O)O)N1C[C@H](CN2CCC(c3cc(Cc4ccc(C)cc4)nn3CC)CC2)[C@@H](c2cccc(F)c2)C1 | 11 | 0.3 | < 0.14
17 | CCn1nc(Cc2ccc(S(=O)(=O)c3ccccc3)cc2)cc1C1CCN(C[C@H]2CN([C@@H](C(=O)O)C(C)(C)C)C[C@@H]2c2cccc(F)c2)CC1 | 3.7 | 1.1 | < 0.14
18 | CCn1nc(Cc2ccc3ccccc3c2)cc1C1CCN(C[C@H]2CN([C@@H](C(=O)O)C(C)(C)C)C[C@@H]2c2cccc(F)c2)CC1 | 100 | 0.2 | < 0.14
19 | CCCCOc1ccc(Cc2cc(C3CCN(C[C@H]4CN([C@@H](C(=O)O)C(C)(C)C)C[C@@H]4c4cccc(F)c4)CC3)n(CC)n2)cc1 | 33 | 0.8 | 1.2
20 | CC[C@@H](C)[C@H](C(=O)O)N1C[C@H](CN2CCC(c3cc(Cc4ccc(OC5CC5)cc4)nn3CC)CC2)[C@@H](c2cccc(F)c2)C1 | 33 | 0.3 | < 0.14
21 | CC[C@@H](C)[C@H](C(=O)O)N1C[C@H](CN2CCC(c3cc(Cc4cccc(CN)c4)nn3CC)CC2)[C@@H](c2cccc(F)c2)C1 | 33 | 2.7 | 3.7
22 | CCn1nc(Cc2ccc(OCC(F)(F)F)cc2)cc1C1CCN(C[C@H]2CN([C@@H](C(=O)O)C(C)(C)C)C[C@@H]2c2cccc(F)c2)CC1 | 100 | 0.6 | 1.2
23 | CC[C@H](C)[C@H](C(=O)O)N1C[C@H](CN2CCC(c3cc(Cc4ccc5ccccc5c4)nn3CC)CC2)[C@@H](c2cccc(F)c2)C1 | 300 | 0.3 | < 0.14
24 | CCn1nc(Cc2ccc(OC(F)F)cc2)cc1C1CCN(C[C@H]2CN([C@@H](C(=O)O)C(C)(C)C)C[C@@H]2c2cccc(F)c2)CC1 | 11 | 0.5 | < 0.14

From ChEMBL document CHEMBL1147446, “Antagonists of human CCR5 receptor containing 4-(pyrazolyl)piperidine side chains. Part 3: SAR studies on the benzylpyrazole segment” (Bioorg Med Chem Lett, 2004)
